Bioassay records deposited in PubChem by several laboratories.
CHOP inh: CHOP inhibition in unfolded protein response | CHO-K1 CHOP-promoter luciferase, tunicamycin-induced, 15-18 h | inhibition, % at 10 µM | 220,000 compounds, 3.8% hits | AID 2732;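 active = compounds that reduced the stress-induced luciferase reporter signal by more than about 70% of percent inhibition, limit read from the data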
UPR CHOP act: activators of apoptotic arm of unfolded protein response (CHOP) | CHO-CHOP luciferase reporter, UPR activation, luminescence; percent of tunicamycin response over DMSO baseline | activation, % at 10 µM | 330,000 compounds, 0.34% hits | AID 449763;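 active = at 10 µM dose, activation of 40% or more, normalized to positive control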
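Test system: CHO CHOP reporter cells. Input: 500 CHO-CHOP cells per well. Medium: F12 with 10% FBS. Technique: luciferase luminescence. Measure: percent activation relative to tunicamycin control. Dosing: 10 µM compound, 0.5% DMSO. Timing: 16-18 h cell attachment, then 6 h compound exposure, 37 °C.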
697 NFkB inh: lowers PMA/ionomycin-induced NF-kB signal in 697 B cells; 697 B-cell NF-kB luciferase reporter, 16 h; inhibition, % at 4 µM; 330,000 compounds, 0.33% hits; in the data active = inhibition above about 35%
Jurkat NFkB inh: inhibitors of the PMA/ionomycin-induced NF-kB reporter in Jurkat cells; PMA/ionomycin-induced NF-kB luciferase reporter, luminescence; inhibition, % at 4 µM; 330,000 compounds, 0.53% hits; AID 435003; in the data active = inhibition above about 50%
XBP1 UPR activ: adaptive UPR (XBP1) activation | CHO-XBP1 luciferase reporter, IRE1-XBP1 UPR activation, luminescence; percent of tunicamycin response, DMSO as zero | activation, % at 20 µM | 330,000 compounds, 0.33% hits | AID 463104;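 active = versus positive control, 20 µM dose yields 30% or more activation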
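Material: IRE1-XBP1 luciferase reporter CHO line / Quantity: one thousand reporter cells per well / Buffer or medium: F12 with 10% serum / Compound: 20 µM single concentration, DMSO 1% / Times: 6 h treatment, 37 °C / Detection: Steady-Glo luciferase glow luminescence, 10 min after reagent addition / Benchmarks: tunicamycin high, DMSO low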
Numbers stand for hits. Many of the other results were omitted from the sample, so hits are more common in it than they were.

How did O=S(=O)(Nc1nc2ccccc2nc1Nc1ccc(N2CCOCC2)cc1)c1cc(Cl)ccc1Cl do in these assays?
CHOP inh: 74; UPR CHOP act: inactive; 697 NFkB inh: inactive; Jurkat NFkB inh: inactive; XBP1 UPR activ: inactive

Results for Cc1cc(-c2ccc([N+](=O)[O-])cc2)nc2ccccc12 ?
CHOP inh: inactive; UPR CHOP act: inactive; 697 NFkB inh: inactive; Jurkat NFkB inh: inactive; XBP1 UPR activ: inactive

What do the screens show for `COc1ccc(OC)c(-c2cc(C3CCN(c4cc(Cl)nc(N)n4)CC3)[nH]n2)c1`?
CHOP inh: 72.8; UPR CHOP act: inactive; 697 NFkB inh: inactive; Jurkat NFkB inh: inactive; XBP1 UPR activ: inactive

What do the screens show for `O=C(NCCc1ccccc1)C1(S(=O)(=O)c2ccc(Cl)cc2)CC1`?
UPR CHOP act: inactive; 697 NFkB inh: inactive; Jurkat NFkB inh: inactive; XBP1 UPR activ: inactive

Results for O=[N+]([O-])c1ccc(SCCO)nc1SCCO ?
CHOP inh: inactive; UPR CHOP act: inactive; 697 NFkB inh: inactive; Jurkat NFkB inh: inactive; XBP1 UPR activ: inactive

Results for Cc1cc2ccccn2c1C(=O)c1ccc(N/N=C/c2ccc(C(=O)O)cc2)c([N+](=O)[O-])c1 ?
CHOP inh: 103

How did Cc1ccc(C(=O)/C=C/c2cn(CN3CCN(C)CC3)c3ccccc23)cc1 do in these assays?
CHOP inh: 82; UPR CHOP act: inactive; 697 NFkB inh: inactive; Jurkat NFkB inh: inactive; XBP1 UPR activ: inactive

What do the screens show for `Cc1cccc(C)c1OCC(=O)OC/C(O)=C(\C#N)c1nc2ccccc2[nH]1`?
CHOP inh: inactive; UPR CHOP act: inactive; 697 NFkB inh: inactive; Jurkat NFkB inh: inactive; XBP1 UPR activ: inactive

What do the screens show for `C/C(=C\C(=O)c1ccc(Br)cc1)NCc1ccc(C)cc1`?
CHOP inh: 77.1; UPR CHOP act: inactive; 697 NFkB inh: inactive; Jurkat NFkB inh: inactive; XBP1 UPR activ: inactive

Results for Cc1cccc(C)c1NC(=O)CNC(=O)c1ccc(N2CCCC2=O)cc1 ?
UPR CHOP act: inactive; 697 NFkB inh: inactive; Jurkat NFkB inh: inactive; XBP1 UPR activ: inactive

What do the screens show for `Cc1ccc(NC(NC(=O)c2cccs2)C(Cl)(Cl)Cl)cc1C` (centres undefined)?
CHOP inh: 80.0; UPR CHOP act: inactive; 697 NFkB inh: inactive; Jurkat NFkB inh: inactive; XBP1 UPR activ: inactive

How did O=C(NC1CC(=O)N(c2cccc(F)c2)C1)N1CCN(C(=O)c2ccco2)CC1 (centres undefined) do in these assays?
UPR CHOP act: inactive; 697 NFkB inh: inactive; Jurkat NFkB inh: inactive; XBP1 UPR activ: inactive

How did CC(=O)c1c(C)[nH]c(C(=O)N2CCN(c3ccc(F)cc3)CC2)c1C do in these assays?
CHOP inh: 84; UPR CHOP act: inactive; 697 NFkB inh: inactive; Jurkat NFkB inh: inactive; XBP1 UPR activ: inactive

Results for C=CCN(C(=O)CSC1=NC(=O)CN1C(C)=O)c1nc(C)c(-c2ccccc2)s1 ?
CHOP inh: 94.9; UPR CHOP act: inactive; 697 NFkB inh: inactive; Jurkat NFkB inh: inactive; XBP1 UPR activ: inactive

How did CCCCOC(=O)c1ccc(NC(=O)Nc2ccc(OC)c(OC)c2)cc1 do in these assays?
CHOP inh: 83; UPR CHOP act: inactive; 697 NFkB inh: inactive; Jurkat NFkB inh: inactive; XBP1 UPR activ: inactive

What do the screens show for `COc1ccc(CC(NC(C)=O)C(=O)NC2CCN(C(=O)c3ccccc3F)CC2)cc1` (centres undefined)?
UPR CHOP act: inactive; 697 NFkB inh: inactive; Jurkat NFkB inh: inactive; XBP1 UPR activ: inactive

Results for O=C(c1ccc(CSc2nc3ccncc3[nH]2)cc1)N1CCN(c2cccc(Cl)c2)CC1 ?
CHOP inh: 83; UPR CHOP act: inactive; 697 NFkB inh: inactive; Jurkat NFkB inh: inactive; XBP1 UPR activ: inactive

What do the screens show for `Cc1ccc(C)c(N(CC(=O)N/N=C/c2ccc(-c3ccc([N+](=O)[O-])cc3)o2)S(=O)(=O)c2ccccc2)c1`?
CHOP inh: 81.6; UPR CHOP act: inactive; 697 NFkB inh: inactive; Jurkat NFkB inh: inactive; XBP1 UPR activ: inactive

Results for COc1cc(F)ccc1S(=O)(=O)N1CCN(C23CC4CC(CC(C4)C2)C3)CC1 ?
CHOP inh: inactive; UPR CHOP act: inactive; 697 NFkB inh: inactive; Jurkat NFkB inh: inactive; XBP1 UPR activ: inactive

How did CCc1ccc(NC(=O)CSc2nc3cc(C(=O)OC)ccc3c(=O)n2CC2CCCO2)cc1 (centres undefined) do in these assays?
CHOP inh: 93.6; UPR CHOP act: inactive; 697 NFkB inh: inactive; Jurkat NFkB inh: inactive; XBP1 UPR activ: inactive
